# Test results from ChEMBL document CHEMBL4118256, “Second Generation of Mannich Base-Type Derivatives with in Vivo Activity against Trypanosoma cruzi” (J Med Chem, 2018).
# Calls of active or inactive are those of the source. No cut-off for these calls is given here.
# Assays:
# [1] = test system: Mus musculus; assay: (§1) Nephrotoxicity in Balb/c mouse infected with Trypanosoma cruzi MHOM/Pe/2011/Arequipa DTU 5 trypamastigotes assessed as increase in uric acid level in serum at 100 mg/kg, po once daily for 5 consecutive days starting from day 75 post infection measured on day 81 post infection by biochemical analysis relative to control; format: toxicity, organism-based; conditions: in vivo
# [2] = test system: Trypanosoma cruzi; assay: Antitrypanosomal activity against Trypanosoma cruzi MHOM/Pe/2011/Arequipa DTU 5 epimastigotes assessed as effect on parasite glycolytic pathway by measuring decrease in succinate excretion at IC25 after 72 hrs by 1H NMR method; format: functional, organism-based
# In short: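 Arequipa epimastigotes exposed at IC25 for 72 h alongside an untreated control. Excreted catabolites were analysed by 1H NMR, and each peak is reported as % variation versus the control. Three separate determinations.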
# [3] = test system: Mus musculus; assay: as §1, with “10” for “75”, “16” for “81”; format: toxicity, organism-based; conditions: in vivo
# [4] = test system: Mus musculus; assay: as §1, with “urea” for “uric acid”; format: toxicity, organism-based; conditions: in vivo
# [5] = test system: Mus musculus; assay: as §1, with “10” for “75”, “127” for “81”; format: toxicity, organism-based; conditions: in vivo
# [6] = test system: Trypanosoma cruzi; assay: (§2) Antitrypanosomal activity against Trypanosoma cruzi MHOM/Pe/2011/Arequipa DTU 5 trypamastigotes infected in Balb/c mouse assessed as reduction in parasitaemia reactivation in bone marrow tissue at 100 mg/kg, po pretreated once daily for 5 consecutive days starting from day 75 post infection followed by cyclophosphamide-induced immunosuppression on day 100 post infection every 4 days for a maximum of 3 doses measured on day 127 post infection by PCR method; format: functional; set-up: scale not given: the % may be the effect or the level left
# In short: (§3)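 Necropsy on day 127 pi after oral treatment and cyclophosphamide immunosuppression. Tissue DNA was amplified by PCR targeting the ~300 bp T. cruzi SOD gene, 200 nM each primer, 30 cycles with 55.5 °C annealing. Products run on 2 % agarose; positive organs counted out of six mice.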
# [7] = test system: Trypanosoma cruzi; assay: as §2, with “stomach” for “bone marrow”; format: functional; set-up: scale not given: the % may be the effect or the level left
# [8] = test system: Trypanosoma cruzi; assay: as §2, with “heart” for “bone marrow”; format: functional; set-up: scale not given: the % may be the effect or the level left; in short: as §3
# [9] = test system: Mus musculus; assay: as §1, with “Hepatotoxicity” for “Nephrotoxicity”, “decrease” for “increase”, “ratio of serum ALT to GPT” for “uric acid”, “level” for “level in serum”, “10” for “75”, “127” for “81”; format: toxicity, organism-based; set-up: scale not given: the % may be the effect or the level left; conditions: in vivo
# [10] = test system: Trypanosoma cruzi; assay: Antitrypanosomal activity against Trypanosoma cruzi MHOM/Pe/2011/Arequipa DTU 5 trypamastigotes infected in Balb/c mouse assessed as reduction in parasitaemia level at 100 mg/kg, po once daily for 5 consecutive days starting from day 10 post infection measured up to day 50 post infection by Neubauer chamber method; format: functional, organism-based
# [11] = test system: Trypanosoma cruzi; assay: Antitrypanosomal activity against Trypanosoma cruzi MHOM/Pe/2011/Arequipa DTU 5 trypamastigotes infected in Balb/c mouse assessed as parasitaemia reactivation at 100 mg/kg, po pretreated once daily for 5 consecutive days starting from day 75 post infection followed by cyclophosphamide-induced immunosuppression on day 100 post infection every 4 days for a maximum of 3 doses measured up to 1 week post immunosuppression by Neubauer chamber method; format: functional
# [12] = test system: Trypanosoma cruzi; assay: as §2, with “lung” for “bone marrow”; format: functional; set-up: scale not given: the % may be the effect or the level left; in short: as §3
# [13] = test system: Mus musculus; assay: Cardiotoxicity in Balb/c mouse infected with Trypanosoma cruzi MHOM/Pe/2011/Arequipa DTU 5 trypamastigotes assessed as decrease in ratio of creatine kinase in muscle to brain at […], po once daily for 5 consecutive days starting from day 10 post infection measured on day 16 post infection by biochemical analysis relative to control; format: toxicity, organism-based; set-up: scale not given: the % may be the effect or the level left; conditions: in vivo
# In short: (§4)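 Serum clinical chemistry in Arequipa-infected female BALB/c mice. Oral 20 mg·kg-1 per day for 5 days, started day 10 or day 75 pi. Samples taken at day 16 pi or day 81 pi, and on necropsy day. Markers: CK-MB and LDH (U/L), AST, ALT and alkaline phosphatase (U/L), total bilirubin. Results scored relative to infected untreated controls; uninfected reference n = 15.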
# [14] = test system: Mus musculus; assay: as §1, with “Hepatotoxicity” for “Nephrotoxicity”, “ratio of serum ALT to GPT” for “uric acid”, “level” for “level in serum”; format: toxicity, organism-based; conditions: in vivo
# [15] = test system: Mus musculus; assay: as §1, with “Hepatotoxicity” for “Nephrotoxicity”, “ratio of serum ALT to GPT” for “uric acid”, “level” for “level in serum”, “10” for “75”, “16” for “81”; format: toxicity, organism-based; conditions: in vivo
# [16] = test system: Mus musculus; assay: as §1, with “Hepatotoxicity” for “Nephrotoxicity”, “ratio of serum AST to GOT” for “uric acid”, “level” for “level in serum”, “127” for “81”; format: toxicity, organism-based; conditions: in vivo
# [17] = test system: Mus musculus; assay: as §1, with “Hepatotoxicity” for “Nephrotoxicity”, “ratio of serum AST to GOT” for “uric acid”, “level” for “level in serum”; format: toxicity, organism-based; conditions: in vivo
# [18] = test system: Mus musculus; assay: as §1, with “decrease” for “increase”, “127” for “81”; format: toxicity, organism-based; set-up: scale not given: the % may be the effect or the level left; conditions: in vivo
# [19] = test system: Mus musculus; assay: as §1, with “Hepatotoxicity” for “Nephrotoxicity”, “ratio of serum AST to GOT” for “uric acid”, “level” for “level in serum”, “20” for “100”, “10” for “75”, “127” for “81”; format: toxicity, organism-based; conditions: in vivo
# [20] = test system: Mus musculus; assay: as §1, with “decrease” for “increase”, “20” for “100”, “10” for “75”, “16” for “81”; format: toxicity, organism-based; set-up: scale not given: the % may be the effect or the level left; conditions: in vivo
# [21] = test system: Mus musculus; assay: (§5) Cardiotoxicity in Balb/c mouse infected with Trypanosoma cruzi MHOM/Pe/2011/Arequipa DTU 5 trypamastigotes assessed as change in ratio of creatine kinase in muscle to brain at 20 mg/kg, po once daily for 5 consecutive days starting from day 75 post infection measured on day 127 post infection by biochemical analysis relative to control; format: toxicity, organism-based; conditions: in vivo; in short: as §4
# [22] = test system: Mus musculus; assay: as §1, with “Hepatotoxicity” for “Nephrotoxicity”, “ratio of serum ALT to GPT” for “uric acid”, “level” for “level in serum”, “20” for “100”, “10” for “75”, “16” for “81”; format: toxicity, organism-based; conditions: in vivo
# [23] = test system: Mus musculus; assay: as §1, with “Hepatotoxicity” for “Nephrotoxicity”, “total bilirubin” for “uric acid”, “level” for “level in serum”, “20” for “100”, “127” for “81”; format: toxicity, organism-based; conditions: in vivo
# [24] = test system: Mus musculus; assay: as §5, with “decrease” for “change”, “serum LDH level” for “ratio of creatine kinase in muscle to brain”; format: toxicity, organism-based; set-up: scale not given: the % may be the effect or the level left; conditions: in vivo; in short: as §4
# [25] = test system: Mus musculus; assay: Toxicity in Balb/c mouse assessed as reduction in body mass at 20 mg/kg, po once daily for 5 consecutive days starting from day 10 post infection relative to control; format: organism-based; set-up: scale not given: the % may be the effect or the level left; conditions: in vivo
# [26] = test system: Mus musculus; assay: as §1, with “Hepatotoxicity” for “Nephrotoxicity”, “total bilirubin” for “uric acid”, “level” for “level in serum”, “20” for “100”, “10” for “75”, “16” for “81”; format: toxicity, organism-based; conditions: in vivo
# [27] = test system: Trypanosoma cruzi; assay: as §2, with “in muscle” for “in bone marrow”, “at 20” for “at 100”, “day 10” for “day 75”; format: functional; set-up: scale not given: the % may be the effect or the level left
# [28] = test system: Mus musculus; assay: as §1, with “Hepatotoxicity” for “Nephrotoxicity”, “alkaline phosphatase” for “uric acid”, “level” for “level in serum”, “20” for “100”, “127” for “81”; format: toxicity, organism-based; conditions: in vivo
smiles,measurement,setting,value
COc1ccc(C(=O)CCN2CCN(c3ccc(F)cc3)CC2)cc1,Activity,[1],<= 10%
same,Activity,[2],Active
same,Activity,[3],<= 20%
same,Activity,[4],<= 30%
same,Activity,[5],<= 10%
COc1ccc(C(=O)CCN2CCN(c3ccc(Cl)cc3)CC2)cc1,Activity,[6],78%
same,Activity,[7],78%
same,Activity,[8],78%
same,Activity,[9],<= 10%
same,Activity,[10],Active
same,Activity,[11],20%
same,Activity,[12],78%
same,Activity,[13],<= 20%
COc1ccc(C(=O)CCN2CCN(c3ccc([N+](=O)[O-])cc3)CC2)cc1,Activity,[14],<= 30%
same,Activity,[15],> 40%
same,Activity,[16],<= 20%
same,Activity,[17],<= 30%
same,Activity,[18],<= 30%
O=C(Cn1ccnc1[N+](=O)[O-])NCc1ccccc1 [BENZNIDAZOLE],Activity,[19],> 40%
same,Activity,[20],> 40%
same,Activity,[21],< 10%
same,Activity,[22],> 40%
same,Activity,[23],<= 20%
same,Activity,[24],<= 20%
same,Activity,[25],> 10%
same,Activity,[26],<= 20%
same,Activity,[27],33%
same,Activity,[28],<= 20%
